Test results: ChEMBL document CHEMBL1122517, “2-Phenylindoles. Relationship between structure, estrogen receptor affinity, and mammary tumor inhibiting activity in the rat” (1984)
Values joined by “and” are separate entries in the source; they are usually repeats but may differ in a detail not shown here. Equal entries are not always repeated. Each block holds one compound with its values, some of them ahead of it.

Assays:
[1] = target: T1, Estrogen receptor (Mus musculus) (UniProt O08537+P19785); test: Percentage inhibition of uterotrophic activity at 125 ug dose; format: functional
Method in brief: (§1)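 Antiuterotrophic test in immature 19-day-old female NMRI mice (n=10), dosed sc on 3 consecutive days with 0.4 µg estrone per animal per day plus compound in olive oil. Uterine dry weight/body weight ×100 was read 24 h after the last dose. Inhibition % = 100 − [(E_S,T − E_V)/(E_S − E_V)]×100.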

[2] = target: T1, Estrogen receptor (Mus musculus); test: Uterotrophic activity in mice as uterus dry weight (mg)/body weight (g) *100 at 5 ug dose; format: functional, tissue-based
Method in brief: (§2)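 Immature 19-day-old female NMRI mice, groups of 10. Compound dose per animal in olive oil (50 µL) sc on 3 consecutive days. Mice were killed 24 h after the last injection. Uteri were Bouin-fixed 20 h, cleaned, washed with alcoholic LiCl, and dried at 100 °C for 24 h. Effect = uterine dry weight (mg)/body weight (g) ×100; mean ± SD.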

Rattus norvegicus [3] = species on record: Rattus norvegicus; test: Percent unchanged DMBA-induced mammary carcinoma tumors in rats at 1.8 mg dose; format: functional
Method in brief: (§3)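 Female Sprague-Dawley rats, 50 days old, given a single 20 mg DMBA dose in 1 mL olive oil by gavage. Rats were palpated twice weekly from day 30, and those without tumors by day 70 were discarded. Rats were randomized once tumor area exceeded 140 mm². Drug dose was per kg in olive oil (1 mL/kg) sc, single dose Mon–Thu and double dose Fri. Tumor area (caliper, two perpendicular axes) and body weight were measured twice weekly.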

Rattus norvegicus [4] = species on record: Rattus norvegicus; test: Change in DMBA-induced mammary carcinoma tumor area in rats at 1.8 mg dose; -75-656; format: functional
Method in brief: (§4)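 Female Sprague-Dawley rats got one 20 mg DMBA dose by gavage at 50 days old and were palpated twice weekly from day 30. Rats were randomized once tumor area exceeded 140 mm². Dose (per kg) was given sc in olive oil, once daily Monday to Thursday and doubled on Friday. Tumor area was taken from caliper measurements of two perpendicular axes, twice weekly. Change per animal is given as median % and range.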

Rattus norvegicus [5] = species on record: Rattus norvegicus; test: Partial remission (%) of DMBA-induced mammary carcinoma tumors in rats at 1.8 mg dose; format: functional
Method in brief: (§5)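 DMBA-induced tumors in Sprague-Dawley rats, entered when tumor area exceeded 140 mm². Dose per kg was given sc in olive oil, daily Monday to Thursday with a double dose Friday. Tumors were measured by calipers twice weekly. Tumor number was counted at the start of the test. Complete remission meant the tumor was no longer palpable. Partial remission meant reduction to ≤50% of initial size. New tumor appearance was recorded.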

[6] = target: T1, Estrogen receptor (Mus musculus); test: Anti-uterotrophic activity in mice as uterus dry weight (mg)/body weight (g) *100 at 25 ug dose; format: functional, tissue-based
Method in brief: (§6)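 Immature female NMRI mice, 19 days old, groups of 10, given sc injections on 3 consecutive days. Each injection held 0.4 μg estrone plus the indole dose per animal, in olive oil (50 μL). Killed 24 h after the last injection. Uteri were fixed in Bouin solution, washed, and dried 24 h at 100 °C. Read-out was uterine dry weight (mg)/body weight (g) × 100, mean ± SD.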

[7] = target: T1, Estrogen receptor (Mus musculus); test: Anti-uterotrophic activity in mice as uterus dry weight (mg)/body weight (g) *100 at 5 ug dose; format: functional, tissue-based; method in brief: as §6
[8] = target: T1, Estrogen receptor (Mus musculus); test: Uterotrophic activity in mice as uterus dry weight (mg)/body weight (g) *100 at 1 ug dose; format: functional, tissue-based; method in brief: as §2
[9] = target: T1, Estrogen receptor (Mus musculus); test: Uterotrophic activity in mice as uterus dry weight (mg)/body weight (g) *100 at 125 ug dose; format: functional, tissue-based; method in brief: as §2
[10] = target: T1, Estrogen receptor (Mus musculus); test: Percentage inhibition of uterotrophic activity at 25 ug dose; format: functional; method in brief: as §1
[11] = target: T1, Estrogen receptor (Mus musculus); test: Anti-uterotrophic activity in mice as uterus dry weight (mg)/body weight (g) *100 at 125 ug dose; format: functional, tissue-based; method in brief: as §6
Rattus norvegicus [12] = species on record: Rattus norvegicus; test: Formation of new DMBA-induced mammary carcinoma tumors in rats at 1.8 mg dose; format: functional; method in brief: as §5
Rattus norvegicus [13] = species on record: Rattus norvegicus; test: Percent progressive DMBA-induced mammary carcinoma tumors in rats at 1.8 mg dose; format: functional; method in brief: as §3
[14] = target: T1, Estrogen receptor (Mus musculus); test: Uterotrophic activity in mice as uterus dry weight (mg)/body weight (g) *100 at 25 ug dose; format: functional, tissue-based; method in brief: as §2
Rattus norvegicus [15] = species on record: Rattus norvegicus; test: Change in body weight of DMBA-induced mammary carcinoma tumor bearing rats at 1.8 mg dose; format: functional
Method in brief: (§7)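 DMBA-induced tumor-bearing Sprague-Dawley rats (20 mg DMBA by gavage at 50 days old), randomized when tumor area exceeded 140 mm². Dose per kg was given sc in olive oil, single dose daily Monday to Thursday, double dose Friday. Body weight was measured twice weekly. Read-out was % change in body weight.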

Rattus norvegicus [16] = species on record: Rattus norvegicus; test: Number of DMBA-induced mammary carcinoma tumors in rats at 1.8 mg dose; format: functional; method in brief: as §5
[17] = target: T1, Estrogen receptor (Mus musculus); test: Anti-uterotrophic activity in mice as uterus dry weight (mg)/body weight (g) *100 at 1 ug dose; format: functional, tissue-based; method in brief: as §6
Rattus norvegicus [18] = species on record: Rattus norvegicus; test: Percent unchanged DMBA-induced mammary carcinoma tumors in rats at 1.7 mg dose; format: functional; method in brief: as §3
Rattus norvegicus [19] = species on record: Rattus norvegicus; test: Change in DMBA-induced mammary carcinoma tumor area in rats at 1.7 mg dose; format: functional; method in brief: as §4
Rattus norvegicus [20] = species on record: Rattus norvegicus; test: Change in DMBA-induced mammary carcinoma tumor area in rats at 1.7 mg dose; 318-1054; format: functional; method in brief: as §4
Rattus norvegicus [21] = species on record: Rattus norvegicus; test: Partial remission (%) of DMBA-induced mammary carcinoma tumors in rats at 1.7 mg dose; format: functional; method in brief: as §5
[22] = target: T1, Estrogen receptor (Mus musculus); test: Percentage inhibition of uterotrophic activity at 1 ug dose; format: functional; method in brief: as §1
Rattus norvegicus [23] = species on record: Rattus norvegicus; test: Change in DMBA-induced mammary carcinoma tumor area in rats at 5.1 mg dose; -44-333; format: functional; method in brief: as §4
Rattus norvegicus [24] = species on record: Rattus norvegicus; test: Change in DMBA-induced mammary carcinoma tumor area in rats at 5.1 mg dose; format: functional; method in brief: as §4
Rattus norvegicus [25] = species on record: Rattus norvegicus; test: Formation of new DMBA-induced mammary carcinoma tumors in rats at 5.1 mg dose; format: functional; method in brief: as §5
Rattus norvegicus [26] = species on record: Rattus norvegicus; test: Change in body weight of DMBA-induced mammary carcinoma tumor bearing rats at 1.7 mg dose; format: functional; method in brief: as §7
Rattus norvegicus [27] = species on record: Rattus norvegicus; test: Number of DMBA-induced mammary carcinoma tumors in rats at 5.1 mg dose; format: functional; method in brief: as §5
[28] = target: T1, Estrogen receptor (Mus musculus); test: Percentage inhibition of uterotrophic activity at 5 ug dose; format: functional; method in brief: as §1
Rattus norvegicus [29] = species on record: Rattus norvegicus; test: Percent progressive DMBA-induced mammary carcinoma tumors in rats at 5.1 mg dose; format: functional; method in brief: as §3
Rattus norvegicus [30] = species on record: Rattus norvegicus; test: Number of DMBA-induced mammary carcinoma tumors in rats at 1.7 mg dose; format: functional; method in brief: as §5
Rattus norvegicus [31] = species on record: Rattus norvegicus; test: Change in body weight of DMBA-induced mammary carcinoma tumor bearing rats at 5.1 mg dose; format: functional; method in brief: as §7
Rattus norvegicus [32] = species on record: Rattus norvegicus; test: Complete remission (%) of DMBA-induced mammary carcinoma tumors in rats at 5.1 mg dose; format: functional; method in brief: as §5
Rattus norvegicus [33] = species on record: Rattus norvegicus; test: Formation of new DMBA-induced mammary carcinoma tumors in rats at 1.7 mg dose; format: functional; method in brief: as §5
Rattus norvegicus [34] = species on record: Rattus norvegicus; test: Percent progressive DMBA-induced mammary carcinoma tumors in rats at 1.7 mg dose; format: functional; method in brief: as §3
Rattus norvegicus [35] = species on record: Rattus norvegicus; test: Percent unchanged DMBA-induced mammary carcinoma tumors in rats at 5.1 mg dose; format: functional; method in brief: as §3
Rattus norvegicus [36] = species on record: Rattus norvegicus; test: Partial remission (%) of DMBA-induced mammary carcinoma tumors in rats at 5.1 mg dose; format: functional; method in brief: as §3

T1 sequence (O08537 whole entry, looked up): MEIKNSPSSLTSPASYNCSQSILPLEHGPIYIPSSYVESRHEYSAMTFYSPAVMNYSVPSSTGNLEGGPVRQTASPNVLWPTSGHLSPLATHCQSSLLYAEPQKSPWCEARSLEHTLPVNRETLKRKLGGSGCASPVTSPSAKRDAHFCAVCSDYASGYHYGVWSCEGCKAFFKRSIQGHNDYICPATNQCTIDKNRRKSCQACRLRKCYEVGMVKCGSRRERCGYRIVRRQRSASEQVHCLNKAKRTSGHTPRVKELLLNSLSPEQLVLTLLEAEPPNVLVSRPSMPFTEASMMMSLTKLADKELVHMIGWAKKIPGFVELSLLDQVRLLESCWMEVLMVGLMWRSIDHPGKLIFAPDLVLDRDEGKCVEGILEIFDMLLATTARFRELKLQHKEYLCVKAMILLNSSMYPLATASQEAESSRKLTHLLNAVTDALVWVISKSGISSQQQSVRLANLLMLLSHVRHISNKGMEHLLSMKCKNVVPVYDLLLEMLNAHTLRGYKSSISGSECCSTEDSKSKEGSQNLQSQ
T1 sequence (P19785 whole entry, looked up): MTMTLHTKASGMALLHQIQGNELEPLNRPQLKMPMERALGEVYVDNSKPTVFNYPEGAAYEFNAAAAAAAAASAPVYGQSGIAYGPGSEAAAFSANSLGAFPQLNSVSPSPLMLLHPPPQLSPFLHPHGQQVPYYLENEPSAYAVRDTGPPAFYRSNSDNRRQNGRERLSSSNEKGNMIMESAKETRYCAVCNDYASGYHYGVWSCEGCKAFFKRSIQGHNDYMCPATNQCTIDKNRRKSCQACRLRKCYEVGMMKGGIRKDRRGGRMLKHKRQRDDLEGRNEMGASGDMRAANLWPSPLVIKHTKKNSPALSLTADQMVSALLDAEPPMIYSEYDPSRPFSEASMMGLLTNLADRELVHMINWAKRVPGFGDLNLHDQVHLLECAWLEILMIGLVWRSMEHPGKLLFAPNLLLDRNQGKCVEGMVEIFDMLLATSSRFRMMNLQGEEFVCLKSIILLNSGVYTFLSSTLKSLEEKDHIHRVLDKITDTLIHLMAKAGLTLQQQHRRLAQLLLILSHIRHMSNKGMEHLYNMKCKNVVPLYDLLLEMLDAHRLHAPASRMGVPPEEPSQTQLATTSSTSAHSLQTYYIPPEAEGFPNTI

- inhibition [1]: 25% and 46%
- inhibition [10]: 45%
SMILES: CCn1c(-c2ccc(OC(C)=O)cc2)c(C)c2cc(OC(C)=O)ccc21 [ZINDOXIFENE]
- Uterotrophic effect [2]: 14.1 and 19.6
- Static tumors (Rattus norvegicus [3]): 14%
- Change of tumor area (Rattus norvegicus [4]): -75%
- Partial remission (Rattus norvegicus [5]): 12%
- Anti-uterotrophic effect [6]: 53.5 and 33.5
- Anti-uterotrophic effect [7]: 46.3 and 50.4
- Uterotrophic effect [8]: 16.4
- Uterotrophic effect [9]: 19.5 and 30.5
- Anti-uterotrophic effect [11]: 37.8 and 33
- New tumors (Rattus norvegicus [12]): 25
- Progressed tumors (Rattus norvegicus [13]): 55%
- Uterotrophic effect [14]: 17.9 and 21
- Change of body weight (Rattus norvegicus [15]): 1%
- No. of tumors (Rattus norvegicus [16]): 33
- Anti-uterotrophic effect [17]: 38.5 and 51.1

- inhibition [1]: 62%
- inhibition [22]: 33%
- inhibition [28]: 35%
- inhibition [10]: 42%
SMILES: CC(=O)Oc1ccc(-c2c(C)c3cc(OC(C)=O)ccc3n2C)cc1
- Static tumors (Rattus norvegicus [18]): 15%
- Change of tumor area (Rattus norvegicus [19]): 577%
- Change of tumor area (Rattus norvegicus [20]): 318%
- Partial remission (Rattus norvegicus [21]): 6%
- Uterotrophic effect [2]: 14.6
- Anti-uterotrophic effect [6]: 36.6
- Anti-uterotrophic effect [7]: 39.2
- Change of tumor area (Rattus norvegicus [23]): -44%
- Uterotrophic effect [8]: 13.7
- Change of tumor area (Rattus norvegicus [24]): 9% and 18%
- New tumors (Rattus norvegicus [25]): 37
- Change of body weight (Rattus norvegicus [26]): 2%
- No. of tumors (Rattus norvegicus [27]): 37
- Progressed tumors (Rattus norvegicus [29]): 39%
- No. of tumors (Rattus norvegicus [30]): 29
- Uterotrophic effect [9]: 20.9
- Anti-uterotrophic effect [11]: 28.8
- Change of body weight (Rattus norvegicus [31]): 0%
- Complete remission (Rattus norvegicus [32]): 32%
- New tumors (Rattus norvegicus [33]): 38
- Progressed tumors (Rattus norvegicus [34]): 70%
- Static tumors (Rattus norvegicus [35]): 19%
- Uterotrophic effect [14]: 16.1
- Partial remission (Rattus norvegicus [36]): 10%
- Anti-uterotrophic effect [17]: 40
